According to ChEMBL document CHEMBL1770107, “Design and synthesis of antifungal benzoheterocyclic derivatives by scaffold hopping” (2011):
Converted amounts (≈) assume the structure as drawn.

Key:
Format in all cases: functional
Candida albicans [1] = assay: Antimicrobial activity against Candida albicans after 24 hrs by NCCLS method
Procedure, shortened: (§1)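 Broth serial-dilution MIC in 96-well plates, RPMI 1640 buffered with 0.165 M MOPS. Strains from ATCC or clinical isolates; fluconazole reference. MIC = lowest concentration giving ≥80% growth inhibition (turbidity) versus drug-free control. Read at 24 h for Candida spp., 72 h for C. neoformans, 7 days for filamentous fungi.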

Candida parapsilosis = assay: Antimicrobial activity against Candida parapsilosis after 24 hrs by NCCLS method; conditions: Lodderomyces parapsilosis; procedure, shortened: as §1
Cryptococcus neoformans = assay: Antimicrobial activity against Cryptococcus neoformans after 72 hrs by NCCLS method; procedure, shortened: as §1
Candida tropicalis = assay: Antimicrobial activity against Candida tropicalis after 24 hrs by NCCLS method; procedure, shortened: as §1
Pichia kudriavzevii = assay: Antimicrobial activity against Candida krusei after 24 hrs by NCCLS method; procedure, shortened: as §1
Aspergillus fumigatus = assay: Antimicrobial activity against Aspergillus fumigatus after 7 days by NCCLS method; conditions: 168 h; procedure, shortened: as §1
Candida albicans [2] = assay: Antimicrobial activity against fluconazole resistant Candida albicans clinical isolate after 24 hrs by NCCLS method
Procedure, shortened: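 Broth serial dilution in RPMI 1640 buffered with 0.165 M MOPS; clinical isolate. MIC80 is the lowest concentration giving 80% or greater turbidity reduction relative to the drug-free growth control, read at 24 h for Candida. Fluconazole is the reference drug.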

Trichophyton rubrum = assay: Antimicrobial activity against Trichophyton rubrum after 7 days by NCCLS method; conditions: 168 h; procedure, shortened: as §1
Nannizzia gypsea = assay: Antimicrobial activity against Microsporum gypseum after 7 days by NCCLS method; conditions: 168 h; procedure, shortened: as §1

Structure (SMILES)	MIC80 (Candida albicans [1]) [µg/mL]	MIC80 (Candida parapsilosis) [µg/mL]	MIC80 (Cryptococcus neoformans) [µg/mL]	MIC80 (Candida tropicalis) [µg/mL]	MIC80 (Pichia kudriavzevii) [µg/mL]	MIC80 (Aspergillus fumigatus) [µg/mL]	MIC80 (Candida albicans [2]) [µg/mL]	MIC80 (Trichophyton rubrum) [µg/mL]	MIC80 (Nannizzia gypsea) [µg/mL]
CCCCCCCCN1CCc2c(c3cc(C)ccc3n2C)C1	16 (≈ 51.2 µM)	16 (≈ 51.2 µM)	> 64	64 (≈ 205 µM)	64 (≈ 205 µM)	16 (≈ 51.2 µM)			
CCCCCCCCN1CCc2c(c3cc(I)ccc3n2C)C1	64 (≈ 151 µM)	16 (≈ 37.7 µM)	> 64	> 64	64 (≈ 151 µM)	> 64			
CCCCCCCCNCc1nc2ccccc2[nH]1	> 64		16 (≈ 61.7 µM)	16 (≈ 61.7 µM)		32 (≈ 123 µM)	16 (≈ 61.7 µM)	16 (≈ 61.7 µM)	16 (≈ 61.7 µM)
CCCCCCCCn1cnc2ccc(C)cc2c1=O	> 64	> 64	> 64	> 64	> 64	> 64			
CCCCCCCCN1CCc2c(c3cc(Cl)ccc3n2C)C1	> 64	64 (≈ 192 µM)	> 64	> 64	64 (≈ 192 µM)	> 64			
CCCCCCCCNCc1nc2ccccc2o1	64 (≈ 246 µM)		1 (≈ 3.84 µM)	16 (≈ 61.4 µM)		32 (≈ 123 µM)	64 (≈ 246 µM)	4 (≈ 15.4 µM)	8 (≈ 30.7 µM)
CCCCCCCN1CCc2c(c3cc(Cl)ccc3n2C)C1	> 64	> 64	> 64	> 64	> 64	> 64			
CCCCCCN1CCc2c(c3cc(C)ccc3n2C)C1	64 (≈ 225 µM)	64 (≈ 225 µM)	64 (≈ 225 µM)	64 (≈ 225 µM)	16 (≈ 56.2 µM)	64 (≈ 225 µM)			
CCCCCCN1CCc2c(c3cc(F)ccc3n2C)C1	> 64	> 64	> 64	> 64	> 64	> 64			
CCCCCCN1CCc2c(c3cc(Cl)ccc3n2C)C1	> 64	> 64	> 64	> 64	64 (≈ 210 µM)	64 (≈ 210 µM)			
CCCCCCCCN1CCc2c(c3cc(F)ccc3n2C)C1	64 (≈ 202 µM)	64 (≈ 202 µM)	> 64	> 64	> 64	> 64			
CCCCCCCn1cnc2ccc(C)cc2c1=O	> 64	> 64	> 64	> 64	> 64	64 (≈ 248 µM)			
CCCCCCCCNCc1nc2ccccc2s1	64 (≈ 232 µM)		16 (≈ 57.9 µM)	64 (≈ 232 µM)		> 64	> 64	16 (≈ 57.9 µM)	64 (≈ 232 µM)
CCCCCCCN1CCc2c(c3cc(F)ccc3n2C)C1	64 (≈ 212 µM)	64 (≈ 212 µM)	> 64	> 64	> 64	64 (≈ 212 µM)			
CCCCCCNCc1nc2ccccc2o1	64 (≈ 275 µM)		64 (≈ 275 µM)	64 (≈ 275 µM)		> 64	> 64	16 (≈ 68.9 µM)	16 (≈ 68.9 µM)
CCCCCCCNCc1nc2ccccc2[nH]1	> 64		64 (≈ 261 µM)	> 64		> 64	32 (≈ 130 µM)	64 (≈ 261 µM)	> 64
CCCCCCN1CCc2c(c3cc(I)ccc3n2C)C1	> 64	64 (≈ 161 µM)	> 64	> 64	> 64	> 64			
CCCCCCCCN1CCc2c(c3cc(Br)ccc3n2C)C1	64 (≈ 170 µM)	16 (≈ 42.4 µM)	64 (≈ 170 µM)	> 64	> 64	> 64			
CCCCCCCN1CCc2c(c3cc(Br)ccc3n2C)C1	> 64	64 (≈ 176 µM)	64 (≈ 176 µM)	> 64	> 64	> 64			
CCCCCCNCc1nc2ccccc2s1	64 (≈ 258 µM)		64 (≈ 258 µM)	64 (≈ 258 µM)		> 64	64 (≈ 258 µM)	64 (≈ 258 µM)	64 (≈ 258 µM)
CCCCCCNCc1nc2ccccc2[nH]1	1 (≈ 4.32 µM)		> 64	> 64		> 64	> 64	64 (≈ 277 µM)	> 64
CCCCCCN1CCc2c(c3cc(Br)ccc3n2C)C1	> 64	> 64	> 64	> 64	> 64	64 (≈ 183 µM)			
CCCCCCCN1CCc2c(c3cc(I)ccc3n2C)C1	> 64	64 (≈ 156 µM)	> 64	> 64	> 64	> 64			
OC(Cn1cncn1)(Cn1cncn1)c1ccc(F)cc1F [FLUCONAZOLE]	1 (≈ 3.27 µM)	1 (≈ 3.27 µM)	1 (≈ 3.27 µM)	1 (≈ 3.27 µM)	0.5 (≈ 1.63 µM)	> 64		4 (≈ 13.1 µM)	16 (≈ 52.2 µM)
CCCCCCn1cnc2ccc(C)cc2c1=O	> 64	> 64	> 64	> 64	> 64	> 64			
CCCCCCCNCc1nc2ccccc2s1	64 (≈ 244 µM)		64 (≈ 244 µM)	64 (≈ 244 µM)		> 64	32 (≈ 122 µM)	16 (≈ 61 µM)	16 (≈ 61 µM)
CCCCCCCNCc1nc2ccccc2o1	64 (≈ 260 µM)		16 (≈ 64.9 µM)	64 (≈ 260 µM)		64 (≈ 260 µM)	64 (≈ 260 µM)	16 (≈ 64.9 µM)	16 (≈ 64.9 µM)
CCCCCCCN1CCc2c(c3cc(C)ccc3n2C)C1	16 (≈ 53.6 µM)	16 (≈ 53.6 µM)	> 64	64 (≈ 214 µM)	64 (≈ 214 µM)	16 (≈ 53.6 µM)			
